Experiments:
[1] = melting temperature; fluorescence melt of hairpins on a sequencing array, two-state fit, raised by 9.35 °C to match UV melts; details: sodium 0.088 M
How it was run: (§1)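 In 50 mM Na-HEPES pH 8.0 containing 25 mM NaCl, hairpins from the library on a sequenced MiSeq flow cell were imaged for Cy3 fluorescence at 2.5 °C steps up to 60 °C, with Cy3 and quencher oligos annealed. After normalisation to pre-quench Cy3 and to control constructs, two-state fits with bootstrapping gave melting temperature and folding enthalpy. Four replicates were combined by inverse-variance weighting, and fitted temperatures were shifted up by 9.35 °C to match UV melts.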

[2] = folding enthalpy; higher = less favourable; fluorescence melt of hairpins on a sequencing array, two-state fit; details: sodium 0.088 M
How it was run: as §1

Sequence	Tm [1] [°C]	folding enthalpy [2] [kcal/mol]
GGTGTACGAAAGTAAACC (((.(((....))).)))	48.6	-24.9
GGTGTACGAAAGTAGACC (((.(((....))).)))	52.2	-38.3
GGTGTAGCGAAAGCTACC (((..(((....))))))	49.1	-9.3
GGTGTAGGAAACCACACC (((((.(....).)))))	47.4	-32.9
GGTGTAGGAAACTACGCC ((.((((....)))).))	52.3	-43.2
GGTGTAGGAAACTATACC (((.(((....))).)))	42.4	-32
GGTGTCGAAAGACAGACC ((((((....)))..)))	44	-15.1
GGTGTCGAAAGACGACC ((((((....))).)))	52.6	-19.9
GGTGTCGAAAGACTCACC ((((((....)))..)))	39.1	-17.6
GGTGTCGGAAACGGCACC ((((.((....)).))))	64.7	-46.5
GGTGTGGGAAACCACATC (.(((((....))))).)	51.2	-21.1
GGTGTGGGAAACCACGCC ((.((((....)))).))	60.5	-27.4
GGTGTGGGAAACCACGTC (..((((....))))..)	39.3	-13
GGTGTGGGAAACCATGCC ((..(((....)))..))	45.5	-30.7
GGTGTGGGAAACCGCATC (.((.((....)).)).)	41.9	-23.7
GGTGTTGCGAAAGCAACC (((..(((....))))))	49.5	-8.2
GGTGTTGGAAACAATACC (((.(((....))).)))	47.4	-39.7
GGTGTTGGAAACAGCATC (.((.((....)).)).)	46.5	-17.7
GGTGTTGGAAACGACACC (((((.(....).)))))	54.3	-50.3
GGTTAACCGAAAGGTACC (((..(((....))))))	38	-17.4
GGTTAACGAAAGTTTACC (((.(((....))).)))	45.2	-33.3
GGTTAATCGAAAGATACC (((..(((....))))))	29.2	-17.1
GGTTACCGAAAGGTCACC (((.(((....))).)))	49.1	-27.7

Sequence	Tm [1] [°C]	folding enthalpy [2] [kcal/mol]
GGTTACGAAAGTAAAACC ((((((....)))..)))	36.6	-24.3
GGTTACGAAAGTAACACC ((((((....)))..)))	44.6	-12.7
GGTTACGAAAGTAGCACC ((((((....)))..)))	31.7	-14.5
GGTTACGGAAACGTAATC (.(((((....))))).)	45.5	-30.5
GGTTAGACGAAAGTCACC (((..(((....))))))	27	-6.17
GGTTAGGCGAAAGCCACC (((..(((....))))))	42.9	-12.5
GGTTAGGGAAACCTGACC (((.(((....))).)))	48	-33
GGTTATACGAAAGTAACC (((..(((....))))))	38.1	-14.7
GGTTCACCGAAAGGTACC (((..(((....))))))	32.2	-11.9
GGTTCACGAAAGTGCACC (((.(((....))).)))	50.5	-29.7
GGTTCACGAAAGTGTACC (((.(((....))).)))	52.4	-36.4
GGTTCAGGAAACCGAACC (((((.(....).)))))	47.8	-26.5
GGTTCAGGAAACTGGACC (((.(((....))).)))	50.7	-44.8
GGTTCCCGAAAGGGCACC (((.(((....))).)))	51.6	-26.2
GGTTCCGAAAGGAATACC ((((((....)))..)))	41.5	-14.1
GGTTCCGAAAGGACTACC ((((((....)))..)))	36.1	-15.3
GGTTCCGAAAGGAGGACC ((((((....)))..)))	38.1	-18.8
GGTTCCGAAAGGAGTACC ((((((....)))..)))	38.9	-21
GGTTCCGAAAGGATCACC ((((((....)))..)))	33.1	-14.7
GGTTCGCGAAAGCGACC (((.(((....))))))	61.7	-14.9
GGTTCGGGAAACCGGACC (((.(((....))).)))	58.3	-39.5
GGTTCGGGAAACCGGATC (.(.(((....))).).)	38.2	-18.3
GGTTCTCCGAAAGGAACC (((..(((....))))))	42.9	-20.8

Sequence	Tm [1] [°C]	folding enthalpy [2] [kcal/mol]
GGTTCTCGAAAGAGTACC (((.(((....))).)))	46.7	-26.1
GGTTCTGGAAACAAAACC ((((.((....)).))))	28.5	-16.3
GGTTCTGGAAACAGAACC (((((((....)))))))	60.8	-46.5
GGTTGAACGAAAGTTACC (((..(((....))))))	31.1	-13.2
GGTTGACGAAAGTCCACC (((.(((....))).)))	50.5	-32
GGTTGAGGAAACTCAACC (((((((....)))))))	60.7	-40.1
GGTTGAGGAAACTCGACC (((.(((....))).)))	51.5	-44.2
GGTTGCCGAAAGGCACC (((.(((....))))))	59	-14.5
GGTTGCGAAAGCAGAACC ((((((....)))..)))	47.5	-19.8
GGTTGCGAAAGCAGACC ((((((....))).)))	51	-27.2
GGTTGCTCGAAAGAGACC (((..(((....))))))	29.6	-13.4
GGTTGGCGAAAGCCCACC (((.(((....))).)))	51.4	-25.8
GGTTGGGAAACCAACC ((((((....))))))	60.4	-42.9
GGTTGGGCGAAAGCCACC (((..(((....))))))	39.8	-12.7
GGTTGGGGAAACCCAGTC (..((((....))))..)	30.4	-8.72
GGTTGGGGAAACCTAACC ((((.((....)).))))	48	-32.4
GGTTGGGGAAACCTGACC (((..((....))..)))	44.1	-22.5
GGTTGTCGAAAGACACC (((.(((....))))))	53.1	-25.9
GGTTGTGGAAACACGACC (((.(((....))).)))	54.5	-43.2
GGTTGTGGAAACACGATC (.(.(((....))).).)	34	-21.9
GGTTGTGGAAACATAACC ((((.((....)).))))	45.9	-37
GGTTGTGGAAACGCAACC (((((.(....).)))))	54	-40.7
GGTTTACGAAAGTAACC (((.(((....))))))	44.2	-20.6

Sequence	Tm [1] [°C]	folding enthalpy [2] [kcal/mol]
GGTTTAGAAATAAACC ((((((....))))))	45.3	-29.2
GGTTTAGGAAACTAAATC (.(((((....))))).)	35.5	-22.2
GGTTTAGGAAACTAAGCC ((.((((....)))).))	39.8	-27.6
GGTTTCCGAAAGGAACC (((.(((....))))))	51.8	-19.8
GGTTTCCGAAAGGACACC (((.(((....))).)))	49	-39
GGTTTCGAAAGAAAACC ((((((....))).)))	46.4	-25.7
GGTTTCGAAAGAAGGACC ((((((....)))..)))	29.1	-15.5
GGTTTCGGAAACGAAATC (.(((((....))))).)	48	-25.1
GGTTTCGGAAACGAAGTC (..((((....))))..)	26.4	-10.3
GGTTTGCCGAAAGGCACC (((..(((....))))))	30.7	-8.06
GGTTTGGGAAACCAAATC (.(((((....))))).)	44.5	-31.1
GGTTTGGGAAACCAAGTC (..((((....))))..)	28.1	-15.4
GGTTTGGGAAACCAGATC (.(.(((....))).).)	30	-10.3
GGTTTGGGAAACCGAATC (.((.((....)).)).)	35.3	-20.2
GGTTTGGGAAACTGAACC ((((..(....)..))))	35.1	-29.2
GGTTTTACGAAAGTAACC (((..(((....))))))	31.7	-11.8
GGTTTTGGAAACAAGACC (((.(((....))).)))	42.8	-31.6
GTAAAACGAAAGTTGTAC (((.(((....))).)))	35.3	-20.4
GTAAACACGAAAGTGTAC (((..(((....))))))	31.2	-11.7
GTAAACCGAAAGGTATAC (((.(((....))).)))	40.5	-25.1
GTAAACCGAAAGGTGTAC (((.(((....))).)))	46.2	-23.3
GTAAACGGAAACGCTTAC ((((.((....)).))))	37.1	-29.5

Source: the array DNA melting data of Ke et al. (doi:10.1101/2024.01.08.574731)
